Key:
DU-145 = assay: Antiproliferative activity against human DU145 cells after 48 hrs by CCK8 assay; format: functional, cell-based; details: DU-145, 48 h
Homo sapiens = species on record: Homo sapiens; assay: Selectivity ratio of IC50 for Aurora B (unknown origin) to IC50 for Aurora A (unknown origin)
HeLa = assay: Antiproliferative activity against human HeLa cells after 48 hrs by CCK8 assay; format: functional, cell-based
SK-BR-3 = assay: Antiproliferative activity against human SKBR3 cells after 48 hrs by CCK8 assay; format: functional, cell-based
Aurora kinase B = Aurora kinase B (Homo sapiens, UniProt Q96GD4); assay: Inhibition of Aurora B (unknown origin) using FAM-labelled peptide as substrate pretreated for 10 mins followed by substrate addition and measured after 60 mins by fluorescence assay
Chain of Aurora kinase B (Q96GD4 whole entry): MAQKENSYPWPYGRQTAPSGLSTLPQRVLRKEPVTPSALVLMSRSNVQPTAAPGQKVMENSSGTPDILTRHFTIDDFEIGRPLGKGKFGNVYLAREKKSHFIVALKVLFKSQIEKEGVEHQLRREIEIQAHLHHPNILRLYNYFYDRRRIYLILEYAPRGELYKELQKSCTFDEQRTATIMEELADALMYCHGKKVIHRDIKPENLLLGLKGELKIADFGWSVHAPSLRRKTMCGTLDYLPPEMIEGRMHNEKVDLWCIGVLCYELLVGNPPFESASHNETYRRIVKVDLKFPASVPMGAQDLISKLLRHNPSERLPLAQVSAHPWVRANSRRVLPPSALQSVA
Method in brief: (§1)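 Kinase IC50 values are the mean of at least two independent experiments; selectivity is the Aurora A/B ratio of these IC50s.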

MOLT-4 = assay: Antiproliferative activity against human MOLT4 cells after 48 hrs by CCK8 assay; format: functional, cell-based
MDA-MB-231 = assay: Antiproliferative activity against human MDA-MB-231 cells after 48 hrs by CCK8 assay; format: functional, cell-based; details: MDA-MB-231, 48 h
MCF7 = assay: Antiproliferative activity against human MCF7 cells after 48 hrs by CCK8 assay; format: functional, cell-based
Aurora kinase A = target: T1, Aurora kinase A (Homo sapiens, UniProt O14965); assay: Inhibition of Aurora A (unknown origin) using FAM-labelled peptide as substrate pretreated for 10 mins followed by substrate addition and measured after 60 mins by fluorescence assay; method in brief: as §1
T1 sequence (O14965 whole entry): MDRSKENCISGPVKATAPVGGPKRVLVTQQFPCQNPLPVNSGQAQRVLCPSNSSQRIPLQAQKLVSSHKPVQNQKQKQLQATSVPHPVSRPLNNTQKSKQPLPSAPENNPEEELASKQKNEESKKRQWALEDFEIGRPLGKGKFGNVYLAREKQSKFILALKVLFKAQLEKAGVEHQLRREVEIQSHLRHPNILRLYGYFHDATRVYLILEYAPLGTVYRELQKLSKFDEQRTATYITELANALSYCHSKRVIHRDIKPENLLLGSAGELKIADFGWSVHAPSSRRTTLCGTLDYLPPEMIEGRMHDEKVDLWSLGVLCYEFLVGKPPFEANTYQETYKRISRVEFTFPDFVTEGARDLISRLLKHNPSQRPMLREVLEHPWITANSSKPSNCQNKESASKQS

K562 = assay: Antiproliferative activity against human K562 cells after 48 hrs by CCK8 assay; format: functional, cell-based
[1] = Homo sapiens, HeLa, 48 h, read-out: IC50
[2] = Homo sapiens, SK-BR-3, 48 h, read-out: IC50
[3] = Homo sapiens, MOLT-4, 48 h, read-out: IC50
[4] = Homo sapiens, MCF7, 48 h, read-out: IC50
[5] = Homo sapiens, K562, 48 h, read-out: IC50

SMILES | IC50 (DU-145) [µM] | Ratio IC50 (Homo sapiens) | IC50 (HeLa; [1]) [nM] | IC50 (SK-BR-3; [2]) [µM] | IC50 (Aurora kinase B) [nM] | IC50 (MOLT-4; [3]) [µM] | IC50 (MDA-MB-231) [µM] | IC50 (MCF7; [4]) [µM] | IC50 (Aurora kinase A) [nM] | IC50 (K562; [5]) [µM] | IC50 (SK-BR-3; sk-br-3) | IC50 (MOLT-4; molt-4) | IC50 (K562; k562) | IC50 (MCF7; mcf7) | IC50 (HeLa; hela)
COc1cccc2c(Nc3cc(C)[nH]n3)nc(Cc3ccccc3)nc12 | > 10 | 22 | 1450 | 2.72 | 893 | 4.81 | 2.62 | 6.28 | 41 | 1.44 |  |  |  |  | 
Cc1cc(Nc2nc(-c3ccccc3)nc3ccccc23)[nH]n1 |  |  |  |  | 858 |  |  |  | 28 |  |  |  |  |  | 
Cc1cc(Nc2nc(-c3ccccc3)nc3cc(Cl)ccc23)n[nH]1 | > 30 |  | > 30000 |  |  |  | > 30 | > 30 | 132 |  | Not Active | Not Active | Not Active |  | 
Cc1cc(Nc2nc(Cc3ccccc3)nc3ccccc23)n[nH]1 | 4.44 | 18 | 1520 | 9.1 | 1270 | 5.79 | 3.12 | 13.3 | 69 | 2.29 |  |  |  |  | 
Cc1cc(Nc2nc(-c3ccccc3)nc3cc(N4CCC(C(=O)O)CC4)ccc23)n[nH]1 | 21.5 | 20 | 1860 | 16.3 | 127 | 2.2 | 10.5 | 6.04 | 6 | 5.52 |  |  |  |  | 
Cc1cc(Nc2nc(-c3ccccc3)nc3c([N+](=O)[O-])cccc23)n[nH]1 | 6.62 | 26 | 2460 | 4.59 | 4590 | 6.48 | 3.47 | 4.53 | 174 | 6.43 |  |  |  |  | 
COc1cccc(OC)c1C(=O)c1nc(Nc2cc(C)[nH]n2)c2ccc(N3CCC(C(=O)OC(C)(C)C)CC3)cc2n1 | 3.61 | > 276 | 526 | 2.75 | > 60000 |  | 1.38 | 1.51 | 217 | 0.373 |  |  |  |  | 
Cc1cc(Nc2nc(-c3ccc4ccccc4c3)nc3ccccc23)n[nH]1 | 10.4 | 40 | 3750 | 7.15 | 5070 | 10.4 | 11 | > 30 | 128 | 15 |  |  |  |  | 
Cc1cc(Nc2nc(C(=O)c3ccccc3)nc3ccccc23)n[nH]1 | > 30 | 61 | 5220 | 14.7 | 11500 | 8.82 | 17 | > 30 | 188 | > 30 |  |  |  |  | 
Cc1cc(Nc2nc(-c3ccccc3)nc3ccccc23)n[nH]1 | 7.99 | 30 | 883 | 2.54 |  | 5.15 | 2.88 | 6.16 |  | 2.99 |  |  |  |  | 
Cc1cc(Nc2nc(-c3ccccc3)nc3cc(N4CCN(C)CC4)ccc23)n[nH]1 | 0.409 | 30 | 179 | 2.49 | 270 | 0.149 | 0.142 | 0.654 | 10 | 0.191 |  |  |  |  | 
CN1CCN(c2ccc3c(Nc4cc[nH]n4)nc(-c4ccccc4)nc3c2)CC1 | 5.27 | 2.4 | 7850 | 6.12 | 14400 |  | 3.98 | 7.88 | 5950 | 6.75 |  |  |  |  | 
COc1cccc2c(Nc3cc(C)[nH]n3)nc(-c3ccccc3)nc12 | 6.36 | 21 | 817 | 1.85 | 547 | 2.86 | 1.9 | 4.17 | 25 | 2.3 |  |  |  |  | 
Cc1cc(Nc2nc(-c3ccccc3)nc3cc(F)ccc23)n[nH]1 | > 30 | 88 | 9700 | 10.7 | 6280 |  | 11.2 | > 30 | 72 | > 30 |  | Not Active |  |  | 
COc1ccc(C(=O)c2nc(Nc3cc(C)[nH]n3)c3ccc(Cl)cc3n2)cc1 | 12.5 | > 134 | > 30000 |  | > 100000 |  | 12.3 |  | 744 |  | Not Active |  | Not Active | Not Active | 
Cc1ccc(C(=O)c2nc(Nc3cc(C)[nH]n3)c3ccc(Cl)cc3n2)cc1 | 16 | > 77 |  |  | > 100000 |  | > 30 |  | 1300 |  | Not Active |  | Not Active | Not Active | Not Active
Cc1cc(Nc2nc(-c3ccccc3)nc3cc([N+](=O)[O-])ccc23)n[nH]1 | 7.36 | > 308 | 10100 | 8.86 | > 100000 |  | 9.83 | > 30 | 325 | 12 |  |  |  |  | 
Cc1cc(Nc2nc(C(C)C)nc3ccccc23)n[nH]1 | 7.43 | 11 | 2810 | 11.9 | 1150 |  | 4.8 | 10.7 | 103 | 3.92 |  |  |  |  | 
COc1ccc2c(Nc3cc(C)[nH]n3)nc(-c3ccccc3)nc2c1 | 4.73 | 22 | 1310 | 2.03 | 773 | 1.2 | 1.32 | 3.6 | 34 | 2.12 |  |  |  |  | 

From ChEMBL document CHEMBL4270643, “Structure-based drug design: Synthesis and biological evaluation of quinazolin-4-amine derivatives as selective Aurora A kinase inhibitors” (Eur J Med Chem, 2018)
